What was measured:
OATP1A4 = molecular target: T1, OATP1A4 (Rattus norvegicus, UniProt O35913); assay: Drug uptake by rat hepatic OATP1A4 transporters expressed in CHO cells at 10 uM relative to wild type CHO cells; format: ADME, cell-based; conditions: CHO cells expressing rat OATP1A4, read-out: FC
T1 sequence (O35913 whole entry): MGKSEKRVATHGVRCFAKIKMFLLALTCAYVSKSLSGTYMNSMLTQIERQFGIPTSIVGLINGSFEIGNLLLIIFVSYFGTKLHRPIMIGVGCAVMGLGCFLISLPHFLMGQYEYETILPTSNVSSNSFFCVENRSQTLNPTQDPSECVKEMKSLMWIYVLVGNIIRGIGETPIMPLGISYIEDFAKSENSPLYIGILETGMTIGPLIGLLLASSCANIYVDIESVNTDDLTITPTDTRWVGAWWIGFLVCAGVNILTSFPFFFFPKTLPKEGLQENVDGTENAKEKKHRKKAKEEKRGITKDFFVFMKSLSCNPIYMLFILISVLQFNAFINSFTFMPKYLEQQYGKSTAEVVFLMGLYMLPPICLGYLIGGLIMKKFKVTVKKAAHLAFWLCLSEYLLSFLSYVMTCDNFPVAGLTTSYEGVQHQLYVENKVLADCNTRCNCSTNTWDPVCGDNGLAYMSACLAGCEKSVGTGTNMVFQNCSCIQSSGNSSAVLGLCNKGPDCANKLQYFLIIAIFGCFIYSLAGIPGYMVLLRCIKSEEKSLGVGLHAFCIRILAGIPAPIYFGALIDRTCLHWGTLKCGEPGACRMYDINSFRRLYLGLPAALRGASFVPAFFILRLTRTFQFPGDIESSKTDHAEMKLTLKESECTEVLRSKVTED
Procedure, shortened: (§1)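 Individual hepatic OATP transporters were over-expressed in CHO or HEK293 cells: rat rOatp1a1, rOatp1a4 and rOatp1b2, and human hOATP1B1, hOATP1B3 and hOATP2B1. Substrate uptake is expressed as fold difference relative to the wild-type parental line. Rosuvastatin/pravastatin served as positive control and midazolam as negative control in each assay.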

OATP1B1 = molecular target: T2, OATP1B1 (Homo sapiens, UniProt Q9Y6L6); assay: Drug uptake by human hepatic OATP1B1 transporter expressed in HEK293 cells at 1 uM relative to wild type HEK293 cells; format: ADME, cell-based; conditions: HEK293 cells expressing human OATP1B1, read-out: FC; procedure, shortened: as §1
T2 sequence (Q9Y6L6 whole entry): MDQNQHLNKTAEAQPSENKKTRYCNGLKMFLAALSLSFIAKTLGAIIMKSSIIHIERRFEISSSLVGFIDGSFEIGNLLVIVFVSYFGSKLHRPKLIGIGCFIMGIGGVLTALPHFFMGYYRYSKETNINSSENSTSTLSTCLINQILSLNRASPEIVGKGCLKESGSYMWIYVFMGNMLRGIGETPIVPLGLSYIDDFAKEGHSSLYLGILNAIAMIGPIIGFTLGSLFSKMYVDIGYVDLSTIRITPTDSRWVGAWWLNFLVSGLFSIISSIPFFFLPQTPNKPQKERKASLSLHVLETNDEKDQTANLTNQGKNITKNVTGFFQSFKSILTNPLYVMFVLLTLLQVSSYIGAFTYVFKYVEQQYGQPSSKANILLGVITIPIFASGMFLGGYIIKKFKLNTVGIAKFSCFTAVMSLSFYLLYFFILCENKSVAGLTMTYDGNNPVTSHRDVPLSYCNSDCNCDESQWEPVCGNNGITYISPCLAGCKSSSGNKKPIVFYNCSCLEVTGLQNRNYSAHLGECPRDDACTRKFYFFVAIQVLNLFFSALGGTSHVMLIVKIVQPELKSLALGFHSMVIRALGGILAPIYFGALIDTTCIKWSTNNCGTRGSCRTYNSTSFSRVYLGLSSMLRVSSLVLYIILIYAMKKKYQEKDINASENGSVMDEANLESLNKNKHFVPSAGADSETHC

[1] = Fraction unbound in dog plasma at 0.5 ug/ml; format: ADME, cell-free, Canis lupus familiaris
Procedure, shortened: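 Unbound fraction in rat, dog or human plasma, measured at a drug concentration of 0.5 μg/mL.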

[2] = Oral bioavailability in rat at 10 mg/kg; format: ADME, organism-based; conditions: in vivo
Procedure, shortened: (§2)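 Rat and dog given 1 mg/kg iv, or po at 10 mg/kg (rat) or 5 mg/kg (dog). Plasma sampled to 24 h. AUC(0-24) as free drug using plasma protein binding values. Geometric mean of n = 2 animals/group; dog po n = 3 or n = 1.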

Canis familiaris = assay: fCmax in dog at 5 mg/kg, po; format: ADME, organism-based, Canis lupus familiaris; parameters: dose 5 mg/kg, route oral; conditions: in vivo
Procedure, shortened: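 Single po dose: rat 10 mg/kg (n = 2), dog 5 mg/kg (n = 1 or 3 animals). Values are geometric means. Cmax is given as free drug concentration using plasma protein binding values, which were determined at 0.5 μg/mL.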

[3] = Drug excretion in human urine after 24 hrs; format: ADME, tissue-based; conditions: read-out: Activity
Procedure, shortened: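 Single ascending oral dose in healthy volunteers; the percentage of drug excreted in urine was measured at 24 h post dose.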

[4] = Terminal half life in human plasma at 40 mg administered as single dose; format: ADME, cell-free; conditions: read-out: beta t1/2 (converted)
Homo sapiens = assay: Inhibition of HMG-CoA reductase in human assessed as decrease in AUC (0 to 72 hrs) of mevalonate level in plasma at 40 mg administered as single dose relative to control; format: functional
Plasma [5] = assay: fAUC (0 to infinity) in human plasma at 40 mg administered as single dose; format: ADME, cell-free
Procedure, shortened: (§3)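 Phase 1 single ascending oral dose in healthy volunteers, with N per dose group. Total plasma Cmax and AUC(0-∞) were measured. Free-drug exposures were derived from these using plasma protein binding (human plasma fu measured at 0.5 μg/mL).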

Plasma [6] = assay: fCmax in human plasma at 40 mg administered as single dose; format: ADME, cell-free; procedure, shortened: as §3
Rattus norvegicus = assay: fAUC (0 to 24 hrs) in rat at 1 mg/kg, iv; format: ADME, organism-based; parameters: dose 1 mg/kg, route intravenous; conditions: in vivo; procedure, shortened: as §2
[7] = Cmax in human plasma at 40 mg administered as single dose; format: ADME, organism-based; parameters: dose 40 mg
Procedure, shortened: (§4)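 Phase 1 single ascending oral dose in healthy volunteers, about 5–6 subjects per dose. Total plasma drug Cmax and AUC(0-∞) were measured. Free-drug exposures were derived using plasma protein binding.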

[8] = AUC (0 to infinity) in human plasma at 40 mg administered as single dose; format: ADME, cell-free; parameters: dose 40 mg, time infinity; procedure, shortened: as §4
[9] = Half life in rat at 1 mg/kg, iv; format: ADME, organism-based; parameters: dose 1 mg/kg, route intravenous; conditions: in vivo
Procedure, shortened: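 Intravenous 1 mg/kg dose in rat or dog. Terminal half-life was derived from plasma concentrations and is reported as the geometric mean of n = 2 animals per group.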

SMILES	uptake ratio at 10 µM (OATP1A4)	uptake ratio at 1 µM (OATP1B1)	fraction unbound at 0.5 ug/ml [1]	bioavailability [2] [%]	fCmax (Canis familiaris) [ng/mL]	dose excreted at 24 h [3] [%]	half-life [4] [h]	inhibition (INH) (Homo sapiens) [%]	fAUC (Plasma [5]) [ng·h/mL]	fCmax (Plasma [6]) [ng/mL]	fAUC (Rattus norvegicus) [ng·h/mL]	Cmax [7] [ng/mL]	AUC(0-inf) [8] [ng·h/mL]	half-life [9] [h]
CC(C)c1nc(N(C)S(C)(=O)=O)nc(-c2ccc(F)cc2)c1/C=C/[C@@H](O)C[C@@H](O)CC(=O)O [ROSUVASTATIN]	17.3	14.4												
Cc1ncc2n1-c1ccc(Cl)cc1C(c1ccccc1F)=NC2 [MIDAZOLAM]	0.82	0.6												
Cc1ccc(CNC(=O)c2nn(-c3ccc(F)cc3)c(CC[C@@H](O)C[C@@H](O)CC(=O)O)c2C(C)C)cc1	3	21.6	0.032	6	51.5	12	8.57	-3	261	90.3	10	1770	5110	0.34
CC[C@H](C)C(=O)O[C@H]1C[C@H](O)C=C2C=C[C@H](C)[C@H](CC[C@@H](O)C[C@@H](O)CC(=O)O)[C@H]21 [PRAVASTATIN]	1.8	73.7												
O=C([O-])C[C@H](O)C[C@H](O)CCn1c(-c2ccc(F)cc2)nc(C(=O)NCc2cccc(F)c2)c1C1CC1.[Na+]	7.3	49	0.43	0.3	5.4	< 1	3.22	-19	1.81	0.653	83	2.25	6.27	0.43
